Screening data deposited in PubChem BioAssay by several laboratories.
Rows were chosen to be rich in hits. Some 2.4% of all compounds tested hit in one or more screens of this group.
MEX-5 binding = MEX-5 zinc finger RNA-binding disruptors – biochemical, C. elegans, fluorescence polarization, MLPCN library, primary screen | Zinc finger protein mex-5 (Caenorhabditis elegans), Q9XUB2 | MEX-5/FITC-TCR2 RNA binding; active compounds read low | activity score (negative = inhibition of binding), % at 10 µM | hit rate 0.38% among 300,000 | AID 1832, 2009;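 active means inhibition past about -25% in most replicates, and total fluorescence under double the plate's negative control median, limit read from the data; inconclusive means replicates evenly split on the limit, or fluorescence at least double controls; inactive means too little inhibition in most replicates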;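 further: 0% = DMSO and -100% = 5 µM competing unlabeled TCR2 RNA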
Runt-SMMHC FRET = inhibitors of RUNX1 Runt–CBFb-SMMHC binding, primary screen, biochemical, FRET, Cerulean-Runt, Venus-CBFb-SMMHC, uHTS; inhibition, % at 20 µM; Cerulean-Runt/Venus-CBFb-SMMHC FRET ratio 530/480, 1 h; AID 1434, 2008; hit rate 0.74% among 220,000; Runt-related transcription factor 1 (Homo sapiens) + Core-binding factor subunit beta …;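 active means mean inhibition across duplicate retests at 20 µM reaching about 50%, limit read from the data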;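 further: 0% = DMSO wells and 100% = wells with excess untagged CBFb-SMMHC; inhibitors lower the FRET ratio by blocking Runt binding to CBFb-SMMHC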
EBV gp42 block = Epstein-Barr virus gp42 inhibitors, primary screen, biochemical, uHTS, fluorescence polarization | Glycoprotein 42 (Epstein-Barr virus (strain AG876)), Q1HVG2 | Fluorescence polarization binding assay, mP read-out | inhibition, % (tested at 21.74 µM) | hit rate 0.42% among 220,000; in the data active means inhibition above about 50%
Target sequence (Q1HVG2 whole entry, looked up): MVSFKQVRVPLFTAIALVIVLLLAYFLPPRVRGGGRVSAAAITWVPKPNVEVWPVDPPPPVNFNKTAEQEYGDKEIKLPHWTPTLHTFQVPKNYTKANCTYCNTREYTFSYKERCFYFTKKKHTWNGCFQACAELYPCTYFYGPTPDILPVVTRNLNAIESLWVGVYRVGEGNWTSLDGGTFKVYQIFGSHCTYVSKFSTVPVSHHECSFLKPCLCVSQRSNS
Runt-CBFb FRET = inhibitors of RUNX1 Runt–CBFb binding, primary screen, biochemical, FRET, Cerulean-Runt, Venus-CBFb, uHTS; Cerulean-Runt/Venus-CBFb FRET ratio 530/480, 1 h; hit rate 0.46% among 220,000; AID 1496, 2009; Runt-related transcription factor 1 (Homo sapiens) + Core-binding factor subunit beta …; inhibition, % at 20 µM;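 active means inhibition over about 50% at 20 µM in the single-dose screen, limit read from the data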;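 further: 0% = DMSO wells and 100% = excess unlabeled CBFb competitor control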
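test system = Cerulean-tagged RUNX1 Runt domain (FRET donor) fusion protein | reagent = Venus-CBFb binding partner, 100 nM | incubation = protein complex preformed 1 h, compound exposure 1 h, room temperature, dark | detection = FRET fluorescence | read-out basis = loss of energy transfer signal | controls = 5 µM unlabeled CBFb as full-inhibition high control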
LANA-H2B inh = blockers of LANA interaction with H2A/H2B – biochemical, FP readout, HTS, primary screen | Protein LANA1 (Human herpesvirus 8 type P (isolate GK18)), Q9QR71 | cell-free LANA-H2A/H2B peptide, fluorescence polarization | inhibition, % (concentration not given with the values) | hit rate 0.6% among 320,000 | AID 2629, 2010; in the data active means inhibition mostly above about 10%, no sharp cut-off; inactive means mostly below about 6.7%
RanGTP-Imp inh = inhibitors of RanGTP-importin-beta interaction, primary screen, biochemical, FRET, CFP-Ran, YFP-importin-beta, homogeneous; Ran GTPase (GTP-bound) - importin-beta complex; AID 2216, 2009; hit rate 1.1% among 300,000; inhibition, % (no concentration beside the values); cell-free CFP-Ran/YFP-importin-beta FRET ratio;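 active means more than half of the replicate wells show a fall in the fluorescence ratio signal beyond about 16%, limit read from the data, passing the limit was not always enough; inconclusive means exactly half of the replicate wells pass the set limit; inactive means fewer than half of replicates pass the limit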;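 further: 0% = DMSO wells and 100% = Ran loaded with GDP instead of GTP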
* = called active by the depositor; ? = inconclusive; . = not tested or not shown; + = active, no number.

SMILES | MEX-5 binding | Runt-SMMHC FRET | EBV gp42 block | Runt-CBFb FRET | LANA-H2B inh | RanGTP-Imp inh
O=C(NNC(=O)C1CC(c2cccs2)=NO1)NC1CCCCC1 (stereo not drawn) | 3 | -3 | 4 | 2 | 4 | 1
COc1ccc(NC(=O)CCC(=O)N2CCCC2)c([N+](=O)[O-])c1 | 1 | . | . | . | -5 | 2
N#Cc1cc2c(=O)n3ccccc3nc2n(CCCN2CCOCC2)c1=O | -19 | 62* | 11 | 77* | 0 | 95*
O=[N+]([O-])c1cccc(/C=C/c2nc(C=Nc3ccccc3)c(O)o2)c1 | -43* | -9 | -3 | -10 | 3 | ?
O=C(/C=C/c1ccc(N2CCC(c3ccccc3)=N2)cc1)c1ccccc1 | 5 | -77 | 53* | -70 | 0 | -77
CCCc1c(C(=O)OCC)[nH]c2c1C(=O)CCC2 | 0 | -5 | -16 | 1 | 36* | ?
Cc1cccc(NS(=O)(=O)Cc2ccccc2)c1C | 1 | . | . | . | 6 | 4
O=C(NNc1cc(N2CCOCC2)nc(N2CCOCC2)n1)c1ccc(Cl)cc1Cl | -3 | -5 | -1 | 4 | 2 | 76*
COc1cc(C(=O)Nc2ccc(NC(=O)C(C)C)nc2)cc(OC)c1OC | -3 | 2 | . | -1 | 15* | 3
O=C1CC(C(=O)Nc2nccs2)C(c2ccccc2)O1 (stereo not drawn) | -3 | -3 | -10 | 0 | 3 | 3
CCC(=O)Nc1nnc(/C=C/c2ccc(OC)cc2)s1 | -2 | 1 | 0 | -2 | -4 | 1
Oc1cccc(Nc2ncnc3c2oc2ccccc23)c1 | 2 | . | . | . | -3 | 1
COc1ccc(-n2nnnc2SCC(=O)Nc2ccccc2F)cc1 | -1 | . | . | . | 2 | -1
O=c1[nH]cc(NCCc2ccccc2)c(=O)[nH]1 | -6 | 16 | 21 | 9 | -7 | 43*
CCN(CC)S(=O)(=O)c1cccc(NC(=O)CSc2nnc(N)s2)c1 | 2 | -2 | -27 | 0 | -5 | 30*
CCN(CC)c1ccc2cc(-c3nc4ccccc4n3C)c(=O)oc2c1 | -10 | 61* | 2 | 12 | -3 | 126*
COC(=O)N/N=C/c1ccc([N+](=O)[O-])s1 | 0 | -7 | -3 | 8 | 0 | 4
CC1CC(OC(=O)C(O)c2ccccc2)CC(C)(C)N1C (stereo not drawn) | -2 | -2 | -21 | 0 | 17* | 2
COc1cccc(C2c3c(oc4ccccc4c3=O)C(=O)N2Cc2ccco2)c1 (stereo not drawn) | -48* | . | . | . | 3 | 3
Cc1ccc2oc(C(=O)N(Cc3nccn3C)C(C)C)c(C)c2c1 | 1 | . | . | . | 0 | ?
CC1(OC(=O)c2ccco2)C(=O)C=C2C=C(c3ccsc3)OC=C2C1=O (stereo not drawn) | -5 | . | . | . | 3 | -10
O=C(CN1CCOc2ccccc21)NCc1ccco1 | -6 | -1 | -4 | 4 | 1 | ?
Cc1cccn2c(=O)c3cc(C(=O)NC4CCCC4)c(=N)n(C4CCCCC4)c3nc12 | 3 | . | . | . | 6 | 175*
Cc1cc(OCCN2CCOCC2)ccc1C(C)C | 0 | . | . | . | -4 | -1
Cc1cccc2cc(C#N)c(NCCNS(=O)(=O)c3ccccc3)nc12 | 4 | 58* | 3 | 26 | 0 | 13
COc1ccc(OC)c(-c2nn(-c3ccccc3)cc2C(=O)N2CCc3ccccc3C2)c1 | . | . | . | . | + | .
CCOC(=O)/C=C1\SCC(=O)N1CC(=O)Nc1ccccc1OC(F)F | 3 | -4 | -31 | -3 | 3 | 150*
CCOc1ccc(Cn2c3ccc(OC)cc3c3nc4ccccc4nc32)cc1 | . | -215 | 123* | -67 | 7 | .
